Assay results taken from ChEMBL document CHEMBL1132570, “Synthesis of cytotoxic indenoisoquinoline topoisomerase I poisons” (1999).

Legend:
[1] = system: DU-145; experiment: Cytotoxicity against prostate DU-145 human cancer cell line.; type: functional
Method in brief: (§1)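 GI50 = concentration giving 50% growth inhibition, from a screen of about 55 human cancer cell lines over a 10^-8 to 10^-4 M test range. Values come from two determinations where a population standard deviation is shown, otherwise from single determinations.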

[2] = molecular target: T1, DNA topoisomerase 1 (Homo sapiens) (UniProt P11387); experiment: The activity was examined against DNA topoisomerase I mediated DNA cleavage using 3'-End-labelled 161 BP plasmid DNA. 0 indicates inactive
T1 sequence (whole entry): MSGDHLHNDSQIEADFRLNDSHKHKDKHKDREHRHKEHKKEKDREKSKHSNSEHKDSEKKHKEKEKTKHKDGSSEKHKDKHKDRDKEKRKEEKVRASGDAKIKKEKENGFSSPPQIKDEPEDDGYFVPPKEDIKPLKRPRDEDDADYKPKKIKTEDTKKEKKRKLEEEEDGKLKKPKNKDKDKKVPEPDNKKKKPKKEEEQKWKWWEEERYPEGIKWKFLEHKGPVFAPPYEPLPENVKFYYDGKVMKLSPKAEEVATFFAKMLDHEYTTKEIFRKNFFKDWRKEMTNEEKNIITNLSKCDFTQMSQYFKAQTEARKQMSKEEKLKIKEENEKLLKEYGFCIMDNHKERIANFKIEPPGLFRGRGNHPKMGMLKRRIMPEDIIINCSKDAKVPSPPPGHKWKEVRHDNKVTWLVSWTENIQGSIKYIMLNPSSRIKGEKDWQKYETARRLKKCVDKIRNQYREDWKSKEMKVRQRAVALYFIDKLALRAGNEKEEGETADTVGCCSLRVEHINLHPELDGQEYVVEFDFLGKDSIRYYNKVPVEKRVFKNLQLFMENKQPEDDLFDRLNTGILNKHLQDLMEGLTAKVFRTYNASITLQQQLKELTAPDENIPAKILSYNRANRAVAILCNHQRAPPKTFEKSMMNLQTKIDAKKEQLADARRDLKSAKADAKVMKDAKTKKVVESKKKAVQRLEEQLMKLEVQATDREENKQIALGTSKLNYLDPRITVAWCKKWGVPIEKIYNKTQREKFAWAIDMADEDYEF
Method in brief: (§2)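 A 161 bp PvuII–HindIII fragment of pBluescript SK(–) was 3'-end-labeled at the HindIII site with [α-32P]dCTP by Klenow fill-in. About 50 000 dpm per reaction was incubated with top1 and drug (0.1–300 μM) at 30 °C for 30 min, then stopped with 0.5% SDS (final). Products were run on 16% polyacrylamide/7 M urea gels at 51 °C and imaged by phosphorimager.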

[3] = system: HOP-62; experiment: Cytotoxicity against lung HOP-62 human cancer cell line.; type: functional; method in brief: as §1
[4] = system: OVCAR-3; experiment: Cytotoxicity against ovarian OVCAR-3 human cancer cell line.; type: functional; method in brief: as §1
[5] = system: SN12C; experiment: In vitro cytotoxicity against SN12C (Human renal cancer) cell line.; type: functional; method in brief: as §1
[6] = system: SF-539; experiment: Compound was tested for its cytotoxicity against CNS SF-539 Human cancer cell line
[7] = system: SF-539; experiment: Compound was tested for its cytotoxicity against CNS SF-539 cell line; type: functional; details: Homo sapiens; method in brief: as §1
[8] = molecular target: T1, DNA topoisomerase 1 (Homo sapiens); experiment: The activity was examined against DNA topoisomerase I mediated DNA cleavage using 3''-End-labelled 161 BP plasmid DNA; + indicates between 20 and 50% of the activity 0f 1 uM camptothecin; method in brief: as §2
[9] = system: HCT-116; experiment: Cytotoxicity against colon HCT116 human cancer cell line.; type: functional; method in brief: as §1
[10] = system: MDA-MB-435; experiment: In vitro cytotoxicity against MDA-MB-435 (Human breast cancer) cell line.; type: functional; method in brief: as §1
[11] = system: UACC-62; experiment: In vitro cytotoxicity against UACC-62 (Human melanoma) cell line.; type: functional; method in brief: as §1
[12] = system: SF-539; experiment: Compound was tested for its cytotoxicity against CNS SF-539 Human cancer cell line; type: functional; method in brief: as §1
[13] = molecular target: T1, DNA topoisomerase 1 (Homo sapiens); experiment: The activity was examined against DNA topoisomerase I mediated DNA cleavage using 3'-End-labelled 161 BP plasmid DNA; 0 indicates inactive; method in brief: as §2
[14] = system: DU-145; experiment: Compound was tested for its cytotoxicity against prostate DU-145 Human cancer cell line; type: functional; method in brief: as §1

| Top1 cleavage activity [2] | Top1 cleavage activity [13] | Compound | GI50 [1] | GI50 [3] | GI50 [4] | GI50 [5] | GI50 [6] | GI50 [7] | Top1 cleavage activity [8] | GI50 [9] | GI50 [10] | GI50 [11] | GI50 [12] | GI50 [14] |
| --- | --- | --- | --- | --- | --- | --- | --- | --- | --- | --- | --- | --- | --- | --- |
| 0 |  | COc1cc2c(c(OC)c1OC)C(=O)c1c-2n(C)c(=O)c2ccccc12 | > 100 µM | 24 µM | > 100 µM | > 100 µM | > 100 µM |  |  |  |  |  |  |  |
|  |  | O=C1c2ccccc2-c2c1c1ccccc1c(=O)n2CCCCO | > 100 µM | 13 µM | 74 µM | 7.4 µM |  | 4.6 µM | 20-50% of the activity 0f 1 uM camptothecin | 3.2 µM | > 100 µM | 4.4 µM |  |  |
|  | 0 | Cn1c2c(c3ccccc3c1=O)C(=O)c1cc(OCc3ccccc3)c(OCc3ccccc3)cc1-2 |  | 72 µM | > 100 µM | 88 µM |  |  |  | > 100 µM | > 100 µM | 93 µM | > 100 µM | > 100 µM |
